Experimental data as given in ChEMBL document CHEMBL2424574, “Structure-activity relationships and pharmacophore model of a noncompetitive pyrazoline containing class of GluN2C/GluN2D selective antagonists” (J Med Chem, 2013).

Experiments:
Rattus norvegicus [1] = species on record: Rattus norvegicus; assay: Selectivity ratio of IC50 for recombinant rat GluN2B receptor to IC50 for recombinant rat GluN2D receptor
How it was run: (§1)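 Rat GluN1 co-expressed with GluN2A, GluN2B or GluN2D in Xenopus oocytes. Two-electrode voltage clamp at −40 mV in 90 NaCl, 1 KCl, 0.5 BaCl2, 0.005 EDTA, 10 HEPES (mM), pH 7.4, 23 °C; final DMSO 0.1–0.05%. IC50s came from Hill fits to averaged composite concentration-response curves (5–24 oocytes, 2–4 frogs). Ratio is GluN2A or GluN2B IC50 over GluN2D IC50.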

[2] = molecular target: Glutamate receptor ionotropic, NMDA 2A (Rattus norvegicus, UniProt P35439+Q00959); assay: Negative allosteric modulation of recombinant rat GluN2A receptor expressed in Xenopus laevis oocytes by two-electrode voltage clamp method; assay type: cell-based, Oocyte
Glutamate receptor ionotropic, NMDA 2A, sequence (Q00959 whole entry, one chain of several): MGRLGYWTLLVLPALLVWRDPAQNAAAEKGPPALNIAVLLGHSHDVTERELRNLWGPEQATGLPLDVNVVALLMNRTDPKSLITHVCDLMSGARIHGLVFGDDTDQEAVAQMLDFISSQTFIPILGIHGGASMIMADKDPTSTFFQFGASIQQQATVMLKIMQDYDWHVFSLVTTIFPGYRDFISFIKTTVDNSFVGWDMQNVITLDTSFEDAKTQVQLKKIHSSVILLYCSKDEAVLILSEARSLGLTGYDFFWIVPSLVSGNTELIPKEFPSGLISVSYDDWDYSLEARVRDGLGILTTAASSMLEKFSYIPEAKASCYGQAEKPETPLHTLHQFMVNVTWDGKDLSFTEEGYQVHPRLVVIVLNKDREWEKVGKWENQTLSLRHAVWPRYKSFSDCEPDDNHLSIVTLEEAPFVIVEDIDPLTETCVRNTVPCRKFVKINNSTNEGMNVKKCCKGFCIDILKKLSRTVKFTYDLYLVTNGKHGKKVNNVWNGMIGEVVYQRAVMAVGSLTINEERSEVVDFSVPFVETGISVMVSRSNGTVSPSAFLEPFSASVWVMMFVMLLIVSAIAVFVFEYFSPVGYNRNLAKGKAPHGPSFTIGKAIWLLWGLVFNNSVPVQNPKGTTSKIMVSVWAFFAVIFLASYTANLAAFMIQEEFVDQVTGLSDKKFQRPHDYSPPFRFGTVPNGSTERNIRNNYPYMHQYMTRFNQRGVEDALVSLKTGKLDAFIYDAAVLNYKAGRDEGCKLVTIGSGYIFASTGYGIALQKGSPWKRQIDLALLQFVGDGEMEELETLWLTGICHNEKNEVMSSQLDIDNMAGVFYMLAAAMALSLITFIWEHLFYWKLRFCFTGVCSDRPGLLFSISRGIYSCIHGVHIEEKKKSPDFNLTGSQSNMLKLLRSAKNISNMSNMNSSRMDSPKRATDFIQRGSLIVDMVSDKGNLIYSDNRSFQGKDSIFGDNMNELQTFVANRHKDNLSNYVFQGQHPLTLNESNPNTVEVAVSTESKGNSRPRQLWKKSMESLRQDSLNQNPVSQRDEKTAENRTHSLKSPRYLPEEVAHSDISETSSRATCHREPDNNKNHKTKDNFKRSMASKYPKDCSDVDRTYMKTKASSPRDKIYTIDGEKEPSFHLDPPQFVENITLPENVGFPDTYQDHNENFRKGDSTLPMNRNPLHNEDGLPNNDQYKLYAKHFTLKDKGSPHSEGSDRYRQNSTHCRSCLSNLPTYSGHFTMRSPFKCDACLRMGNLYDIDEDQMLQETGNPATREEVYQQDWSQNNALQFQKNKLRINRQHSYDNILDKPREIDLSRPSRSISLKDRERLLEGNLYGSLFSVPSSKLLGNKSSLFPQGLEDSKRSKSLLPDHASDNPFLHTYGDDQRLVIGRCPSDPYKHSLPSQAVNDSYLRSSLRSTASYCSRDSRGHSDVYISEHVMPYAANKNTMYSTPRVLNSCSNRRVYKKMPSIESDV
How it was run: (§2)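 Two-electrode voltage clamp of Xenopus oocytes expressing rat GluN1 with GluN2A, 2B, 2C or 2D. Holding potential −40 mV in recording solution (mM: 90 NaCl, 1 KCl, 0.5 BaCl2, 0.005 EDTA, 10 HEPES, pH 7.4, 23 °C). Compounds diluted from 20 mM DMSO stocks to 0.05–0.1% final DMSO. IC50 from a Hill fit to the averaged composite concentration–response curve, 5–24 oocytes from 2–4 frogs.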

[3] = molecular target: Glutamate receptor ionotropic, NMDA 2B (Rattus norvegicus, UniProt P35439+Q00960); assay: Negative allosteric modulation of recombinant rat GluN2B receptor expressed in Xenopus laevis oocytes by two-electrode voltage clamp method; assay type: cell-based, Oocyte; how it was run: as §2
Glutamate receptor ionotropic, NMDA 2B, sequence (Q00960 whole entry, one chain of several): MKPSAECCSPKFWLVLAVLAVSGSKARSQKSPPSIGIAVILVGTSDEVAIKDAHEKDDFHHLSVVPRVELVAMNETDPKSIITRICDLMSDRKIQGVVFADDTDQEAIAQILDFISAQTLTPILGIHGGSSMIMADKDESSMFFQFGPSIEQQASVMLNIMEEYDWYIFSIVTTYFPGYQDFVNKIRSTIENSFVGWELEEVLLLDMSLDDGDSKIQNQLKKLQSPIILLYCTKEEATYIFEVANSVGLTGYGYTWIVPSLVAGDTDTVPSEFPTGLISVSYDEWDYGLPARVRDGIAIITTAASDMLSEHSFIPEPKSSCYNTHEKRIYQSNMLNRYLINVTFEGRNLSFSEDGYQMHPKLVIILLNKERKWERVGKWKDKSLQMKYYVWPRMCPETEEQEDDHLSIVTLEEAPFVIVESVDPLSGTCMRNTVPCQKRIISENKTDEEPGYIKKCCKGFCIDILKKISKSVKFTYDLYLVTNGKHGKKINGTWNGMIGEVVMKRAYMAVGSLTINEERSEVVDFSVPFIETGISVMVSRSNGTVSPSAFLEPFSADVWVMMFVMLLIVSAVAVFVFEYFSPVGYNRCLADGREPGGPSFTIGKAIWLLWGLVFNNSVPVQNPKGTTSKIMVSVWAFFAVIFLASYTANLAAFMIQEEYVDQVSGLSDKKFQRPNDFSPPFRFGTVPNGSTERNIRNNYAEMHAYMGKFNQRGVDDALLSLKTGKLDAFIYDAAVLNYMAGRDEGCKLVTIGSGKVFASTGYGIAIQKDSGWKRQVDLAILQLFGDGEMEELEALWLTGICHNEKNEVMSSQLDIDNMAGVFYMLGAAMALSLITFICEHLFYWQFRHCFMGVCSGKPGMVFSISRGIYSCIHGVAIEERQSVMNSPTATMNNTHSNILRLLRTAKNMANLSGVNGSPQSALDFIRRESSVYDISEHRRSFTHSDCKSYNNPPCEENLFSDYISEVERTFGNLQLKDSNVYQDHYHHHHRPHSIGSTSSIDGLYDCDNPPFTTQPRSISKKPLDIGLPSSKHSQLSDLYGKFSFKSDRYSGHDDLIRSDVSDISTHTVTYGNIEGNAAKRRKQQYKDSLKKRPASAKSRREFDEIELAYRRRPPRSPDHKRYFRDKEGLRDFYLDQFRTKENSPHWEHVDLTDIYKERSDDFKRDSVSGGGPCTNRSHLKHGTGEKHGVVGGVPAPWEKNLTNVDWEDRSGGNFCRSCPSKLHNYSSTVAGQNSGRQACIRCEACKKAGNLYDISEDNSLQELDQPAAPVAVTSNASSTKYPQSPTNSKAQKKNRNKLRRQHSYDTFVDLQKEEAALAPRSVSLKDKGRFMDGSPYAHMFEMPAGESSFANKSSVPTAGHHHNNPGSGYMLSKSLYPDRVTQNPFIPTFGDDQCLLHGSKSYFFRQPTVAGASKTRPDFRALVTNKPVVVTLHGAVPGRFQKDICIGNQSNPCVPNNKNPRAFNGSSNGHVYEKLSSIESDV

[4] = molecular target: Glutamate receptor ionotropic, NMDA 2C (Rattus norvegicus, UniProt P35439+Q00961); assay: Negative allosteric modulation of recombinant rat GluN2C receptor expressed in Xenopus laevis oocytes by two-electrode voltage clamp method; assay type: cell-based, Oocyte; how it was run: as §2
Glutamate receptor ionotropic, NMDA 2C, sequence (Q00961 whole entry, one chain of several): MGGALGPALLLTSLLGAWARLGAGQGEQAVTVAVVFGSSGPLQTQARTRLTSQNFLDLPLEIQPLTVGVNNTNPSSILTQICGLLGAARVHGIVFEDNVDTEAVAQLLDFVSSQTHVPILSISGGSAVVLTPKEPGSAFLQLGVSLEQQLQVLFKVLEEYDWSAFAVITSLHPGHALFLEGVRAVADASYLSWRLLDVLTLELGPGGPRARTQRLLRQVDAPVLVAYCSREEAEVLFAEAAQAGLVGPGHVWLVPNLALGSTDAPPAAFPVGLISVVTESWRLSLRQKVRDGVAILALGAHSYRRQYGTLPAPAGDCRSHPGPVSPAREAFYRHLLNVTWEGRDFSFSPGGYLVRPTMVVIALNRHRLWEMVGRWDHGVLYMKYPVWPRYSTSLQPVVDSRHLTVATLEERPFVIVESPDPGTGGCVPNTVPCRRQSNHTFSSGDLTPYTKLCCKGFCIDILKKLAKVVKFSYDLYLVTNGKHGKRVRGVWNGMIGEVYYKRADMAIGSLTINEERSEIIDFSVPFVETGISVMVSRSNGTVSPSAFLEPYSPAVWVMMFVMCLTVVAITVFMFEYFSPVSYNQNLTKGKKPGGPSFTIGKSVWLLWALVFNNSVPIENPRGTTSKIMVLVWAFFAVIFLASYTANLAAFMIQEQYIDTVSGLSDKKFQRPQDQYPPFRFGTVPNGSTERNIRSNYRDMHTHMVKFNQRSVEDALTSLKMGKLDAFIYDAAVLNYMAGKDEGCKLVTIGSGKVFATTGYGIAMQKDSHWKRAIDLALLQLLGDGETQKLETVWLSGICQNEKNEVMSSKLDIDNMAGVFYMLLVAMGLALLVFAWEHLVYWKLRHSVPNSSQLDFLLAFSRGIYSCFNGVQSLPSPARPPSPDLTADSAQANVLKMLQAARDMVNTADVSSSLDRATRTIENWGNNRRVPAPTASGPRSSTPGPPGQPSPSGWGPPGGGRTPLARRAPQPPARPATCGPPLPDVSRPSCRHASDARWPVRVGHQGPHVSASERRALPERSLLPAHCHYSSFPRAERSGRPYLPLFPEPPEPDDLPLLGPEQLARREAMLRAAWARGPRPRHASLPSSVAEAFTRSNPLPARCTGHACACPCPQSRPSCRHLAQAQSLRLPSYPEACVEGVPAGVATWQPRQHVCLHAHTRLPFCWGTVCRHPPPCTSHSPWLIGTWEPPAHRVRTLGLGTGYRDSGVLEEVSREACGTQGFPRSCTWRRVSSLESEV

Rattus norvegicus [5] = species on record: Rattus norvegicus; assay: Selectivity ratio of IC50 for recombinant rat GluN2A receptor to IC50 for recombinant rat GluN2D receptor; how it was run: as §1
[6] = molecular target: Glutamate receptor ionotropic, NMDA 2D (Rattus norvegicus, UniProt P35439+Q62645); assay: Negative allosteric modulation of recombinant rat GluN2D receptor expressed in Xenopus laevis oocytes by two-electrode voltage clamp method; assay type: cell-based, Oocyte; how it was run: as §2

Row | SMILES | Ratio IC50 (Rattus norvegicus [1]) | IC50 [2] [µM] | IC50 [3] [µM] | IC50 [4] [µM] | Ratio IC50 (Rattus norvegicus [5]) | IC50 [6] [µM]
1 | O=C(O)CCC(=O)N1N=C(c2c(-c3ccc(Cl)cc3)c3ccccc3[nH]c2=O)C[C@H]1c1ccc(Cl)cc1 | 156 | 13 | 26 | 0.22 | 78 | 
2 | O=C(O)/C=C\C(=O)N1N=C(c2c(-c3ccccc3)c3cc(Cl)ccc3[nH]c2=O)CC1c1ccc(Br)cc1 (stereo not drawn) | 7 | 74 | 37 | 8.9 | 15 | 5
3 | O=C(O)CCC(=O)N1N=C(c2c(-c3ccc(Br)cc3)c3ccccc3[nH]c2=O)CC1c1ccc(Br)cc1 (stereo not drawn) | 59 | 13 | 23 |  | 33 | 
4 | O=C(O)CCC(=O)N1N=C(c2c(-c3ccc(F)c(Cl)c3)c3ccccc3[nH]c2=O)CC1c1ccc(Cl)cc1 (stereo not drawn) | 34 | 19 | 34 | 1.4 | 19 | 1
5 | O=C(O)CCC(=O)N1N=C(c2c(-c3ccc(Br)cc3)c3ccccc3[nH]c2=O)CC1c1ccc(F)cc1 (stereo not drawn) | 26 | 34 | 75 | 3.8 | 12 | 2.9
6 | COc1ccc(C2CC(c3c(-c4ccccc4)c4cc(Cl)ccc4[nH]c3=O)=NN2C(=O)CCC(=O)O)cc1 (stereo not drawn) |  | 197 | 187 | 28 |  | 21
7 | Cc1cccc(-c2c(C3=NN(C(=O)CCC(=O)O)C(c4ccc(Cl)cc4)C3)c(=O)[nH]c3ccccc23)c1 (stereo not drawn) | 37 | 24 | 71 | 4 | 13 | 1.9
8 | COc1ccc(-c2c(C3=NN(C(=O)CCC(=O)O)C(c4ccc(Cl)cc4)C3)c(=O)[nH]c3ccccc23)cc1 (stereo not drawn) | 33 | 62 | 75 | 5 | 27 | 2.3
9 | O=C(O)CCCC(=O)N1N=C(c2c(-c3ccccc3)c3cc(Cl)ccc3[nH]c2=O)CC1c1ccc([N+](=O)[O-])cc1 (stereo not drawn) | 8 | 109 | 92 | 10 | 10 | 11
10 | O=C(O)CCC(=O)N1N=C(c2c(-c3ccccc3)c3cc(Cl)ccc3[nH]c2=O)CC1c1ccc(F)cc1 (stereo not drawn) | 6 | 128 | 87 | 23 | 9 | 14
11 | O=C(O)CCC(=O)N1N=C(c2c(-c3ccc(Br)cc3)c3ccccc3[nH]c2=O)CC1c1ccc(Cl)cc1 (stereo not drawn) |  | 10 | 23 | 0.56 |  | 0.29
12 | COc1ccc(C2CC(c3c(O)nc4ccc(Cl)cc4c3-c3ccccc3)=NN2C(=O)CCC(=O)O)cc1 (stereo not drawn) | 9 |  |  |  | 9 | 
13 | O=C(O)CCCN1N=C(c2c(-c3ccc(Cl)cc3)c3ccccc3[nH]c2=O)CC1c1ccc(Cl)cc1 (stereo not drawn) | 31 | 58 | 53 |  | 34 | 
14 | O=C(O)CCC(=O)N1N=C(c2c(-c3ccccc3)c3cc(Cl)ccc3[nH]c2=O)CC1c1ccc([N+](=O)[O-])cc1 (stereo not drawn) | 42 | 91 | 45 | 0.9 | 85 | 1.1
15 | O=C(O)CCC(=O)N1N=C(c2c(-c3ccc(Cl)cc3)c3ccccc3[nH]c2=O)CC1c1ccc(Br)cc1 (stereo not drawn) | 67 | 19 | 34 | 0.95 | 37 | 0.51
16 | O=C(O)CCC(=O)N1N=C(c2c(-c3ccc(Br)cc3)c3ccccc3[nH]c2=O)CC1c1ccccc1 (stereo not drawn) | 12 | 64 | 113 | 10 | 7 | 9.1
17 | O=C(O)CCC(=O)N1N=C(c2c(-c3cccc(F)c3)c3ccccc3[nH]c2=O)CC1c1ccc(Cl)cc1 (stereo not drawn) | 101 | 46 | 70 | 1.1 | 67 | 0.69
18 | O=C(O)CCC(=O)N1N=C(c2c(-c3ccc(C(F)(F)F)cc3)c3ccccc3[nH]c2=O)CC1c1ccc(Cl)cc1 (stereo not drawn) | 14 | 29 | 39 | 3.6 | 10 | 2.8

Row | SMILES | Ratio IC50 (Rattus norvegicus [1]) | IC50 [2] [µM] | IC50 [3] [µM] | IC50 [4] [µM] | Ratio IC50 (Rattus norvegicus [5]) | IC50 [6] [µM]
19 | O=C(O)CCC(=O)N1N=C(c2c(-c3ccc(F)cc3)c3ccccc3[nH]c2=O)CC1c1ccc(Cl)cc1 (stereo not drawn) | 98 | 21 | 57 | 1 | 36 | 0.58
20 | O=C(O)CCCC(=O)N1N=C(c2c(-c3ccccc3)c3cc(Cl)ccc3[nH]c2=O)CC1c1ccc(Br)cc1 (stereo not drawn) | 23 | 78 | 90 | 6.4 | 20 | 4
21 | COc1cccc(-c2c(C3=NN(C(=O)CCC(=O)O)C(c4ccc(Cl)cc4)C3)c(=O)[nH]c3ccccc23)c1 (stereo not drawn) | 34 | 110 | 152 | 7.8 | 24 | 4.5
22 | O=C(O)CCC(=O)N1N=C(c2c(-c3ccc(F)c(F)c3)c3ccccc3[nH]c2=O)CC1c1ccc(Cl)cc1 (stereo not drawn) | 108 | 21 | 71 | 0.78 | 32 | 0.66
23 | O=C(O)CCC(=O)N1N=C(c2c(-c3ccccc3)c3cc(Cl)ccc3[nH]c2=O)CC1c1ccc(C(F)(F)F)cc1 (stereo not drawn) | 13 | 80 | 54 | 5 | 20 | 
24 | O=C(O)CCC(=O)N1N=C(c2c(-c3cc(F)cc(F)c3)c3ccccc3[nH]c2=O)CC1c1ccc(Cl)cc1 (stereo not drawn) | 123 | 21 | 100 | 1.1 | 26 | 0.81
25 | O=C(O)CCC(=O)N1N=C(c2c(-c3ccc(Cl)cc3)c3ccccc3[nH]c2=O)CC1c1ccc(F)cc1 (stereo not drawn) | 26 | 47 | 90 | 4.1 | 14 | 3.4
26 | O=C(O)CCC(=O)N1N=C(c2c(-c3cccc(C(F)(F)F)c3)c3ccccc3[nH]c2=O)CC1c1ccc(Cl)cc1 (stereo not drawn) | 18 | 28 | 47 | 3.4 | 11 | 2.6
27 | O=C(O)/C=C\C(=O)N1N=C(c2c(-c3ccc(Br)cc3)c3ccccc3[nH]c2=O)CC1c1ccc(Cl)cc1 (stereo not drawn) | 30 | 12 | 17 | 1 | 21 | 0.57
28 | O=C(O)CCC(=O)N1N=C(c2c(-c3ccccc3)c3cc(Cl)ccc3[nH]c2=O)CC1c1ccccc1 (stereo not drawn) |  |  |  | 86 |  | 88
29 | O=C(O)CCC(=O)N1N=C(c2c(-c3cc(Cl)cc(Cl)c3)c3ccccc3[nH]c2=O)CC1c1ccc(Cl)cc1 (stereo not drawn) | 19 | 5.5 | 13 | 0.78 | 8 | 0.7
30 | O=C(O)CCCC(=O)N1N=C(c2c(-c3ccc(Br)cc3)c3ccccc3[nH]c2=O)CC1c1ccc(Cl)cc1 (stereo not drawn) | 91 | 10 | 29 | 0.6 | 33 | 0.32
31 | Cc1ccc(-c2c(C3=NN(C(=O)CCC(=O)O)C(c4ccc(Cl)cc4)C3)c(=O)[nH]c3ccccc23)cc1 (stereo not drawn) | 30 | 33 | 42 | 2.5 | 24 | 1.4
32 | O=C(O)CCC(=O)N1N=C(c2c(-c3ccc(Cl)cc3)c3ccccc3[nH]c2=O)CC1c1ccccc1 (stereo not drawn) | 13 | 49 | 143 | 13 | 4 | 11
33 | O=C(O)CCC(=O)N1N=C(c2c(-c3cccc(Cl)c3)c3ccccc3[nH]c2=O)CC1c1ccc(Cl)cc1 (stereo not drawn) | 43 | 20 | 43 | 2.1 | 20 | 1
34 | NC(=O)CCC(=O)N1N=C(c2c(-c3ccc(Cl)cc3)c3ccccc3[nH]c2=O)CC1c1ccc(Cl)cc1 (stereo not drawn) | 18 | 34 | 20 | 2 | 31 | 1.1
35 | O=C(O)CCC(=O)N1N=C(c2c(-c3ccc(Cl)c(F)c3)c3ccccc3[nH]c2=O)CC1c1ccc(Cl)cc1 (stereo not drawn) | 53 | 12 | 28 | 0.91 | 23 | 0.53
36 | O=C(O)CCC(=O)N1N=C(c2c(-c3ccc(Cl)c(Cl)c3)c3ccccc3[nH]c2=O)CC1c1ccc(Cl)cc1 (stereo not drawn) | 22 | 7.7 | 20 | 0.79 | 8 | 0.91
